Data reported in PubChem BioAssay AID504519 (The Scripps Research Institute Molecular Screening Center, 2011).
Calls of active or inactive are those of the source.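 How the source made its calls: active means labelling ratio, compound over solvent, at most 0.5 for PAFAH2 while all off-target serine hydrolases stay above 0.5; inactive means the rest.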

Tests used:
Test in all cases: SILAC ABPP target and off-target inhibition profile – LC-MS, BW5147 murine T cells, selectivity assay for PAFAH2 inhibitor project, late-stage follow-up (AID 504519)
ABHD6 = settings: stronger effect = lower value
How it was run: (§1)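 Material: murine T-cell hybridoma line derived from BW5147, SILAC-labeled (light or heavy). Buffer or medium: SILAC RPMI, light or heavy. Doses: compound (light cells) versus DMSO (heavy cells). Technique: MudPIT LC/LC-MS/MS after biotin enrichment. Evaluation: Per-protein light/heavy peptide intensity ratio, 1 meaning no inhibition. Controls: heavy DMSO-treated cells as reference.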

PNPLA6 = settings: stronger effect = lower value
How it was run: as §1

SERHL = settings: stronger effect = lower value
How it was run: as §1

DDHD1 = settings: stronger effect = lower value
How it was run: as §1

[1] = biological target: Platelet-activating factor acetylhydrolase 2, cytoplasmic (Mus musculus) (UniProt Q8VDG7); settings: PAFAH2, stronger effect = lower value
Platelet-activating factor acetylhydrolase 2, cytoplasmic (Mus musculus), sequence (Q8VDG7 whole entry, looked up): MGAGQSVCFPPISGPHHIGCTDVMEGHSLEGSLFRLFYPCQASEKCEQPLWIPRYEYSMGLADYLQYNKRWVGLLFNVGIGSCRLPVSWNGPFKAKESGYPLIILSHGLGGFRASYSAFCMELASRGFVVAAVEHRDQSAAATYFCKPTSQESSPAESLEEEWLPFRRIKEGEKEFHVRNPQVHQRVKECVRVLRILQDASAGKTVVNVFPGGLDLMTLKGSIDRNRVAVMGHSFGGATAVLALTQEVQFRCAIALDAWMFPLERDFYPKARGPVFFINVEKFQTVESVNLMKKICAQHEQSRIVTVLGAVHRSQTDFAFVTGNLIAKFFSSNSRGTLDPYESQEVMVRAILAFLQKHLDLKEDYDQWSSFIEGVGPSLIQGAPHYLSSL
How it was run: as §1

PAFAH1B3 = settings: stronger effect = lower value
How it was run: as §1

DPP8 = settings: stronger effect = lower value
How it was run: as §1

DPP4 = settings: stronger effect = lower value
How it was run: as §1

FASN = settings: stronger effect = lower value
How it was run: as §1

LACTB = settings: stronger effect = lower value
How it was run: as §1

SIAE = settings: stronger effect = lower value
How it was run: as §1

ESD = settings: stronger effect = lower value
How it was run: as §1

ABHD10 = settings: stronger effect = lower value
How it was run: as §1

ACOT7 = settings: stronger effect = lower value
How it was run: as §1

PLA2G6 = settings: stronger effect = lower value
How it was run: as §1

LYPLA2 = settings: stronger effect = lower value
How it was run: as §1

ACOT2 = settings: stronger effect = lower value
How it was run: as §1

BAT5 = settings: stronger effect = lower value
How it was run: as §1

ABHD11 = settings: stronger effect = lower value
How it was run: as §1

DPP7 = settings: stronger effect = lower value
How it was run: as §1

PPME1 = settings: stronger effect = lower value
How it was run: as §1

APEH = settings: stronger effect = lower value
How it was run: as §1

LYPLA1 = settings: stronger effect = lower value
How it was run: as §1

PARL = settings: stronger effect = lower value
How it was run: as §1

PAFAH1B2 = settings: stronger effect = lower value
How it was run: as §1

FAM108A = settings: stronger effect = lower value
How it was run: as §1

PRCP = settings: stronger effect = lower value
How it was run: as §1

[2] = biological target: Prolyl endopeptidase (Mus musculus) (UniProt Q9QUR6); settings: PREP, stronger effect = lower value
Prolyl endopeptidase (Mus musculus), sequence (Q9QUR6 whole entry, looked up): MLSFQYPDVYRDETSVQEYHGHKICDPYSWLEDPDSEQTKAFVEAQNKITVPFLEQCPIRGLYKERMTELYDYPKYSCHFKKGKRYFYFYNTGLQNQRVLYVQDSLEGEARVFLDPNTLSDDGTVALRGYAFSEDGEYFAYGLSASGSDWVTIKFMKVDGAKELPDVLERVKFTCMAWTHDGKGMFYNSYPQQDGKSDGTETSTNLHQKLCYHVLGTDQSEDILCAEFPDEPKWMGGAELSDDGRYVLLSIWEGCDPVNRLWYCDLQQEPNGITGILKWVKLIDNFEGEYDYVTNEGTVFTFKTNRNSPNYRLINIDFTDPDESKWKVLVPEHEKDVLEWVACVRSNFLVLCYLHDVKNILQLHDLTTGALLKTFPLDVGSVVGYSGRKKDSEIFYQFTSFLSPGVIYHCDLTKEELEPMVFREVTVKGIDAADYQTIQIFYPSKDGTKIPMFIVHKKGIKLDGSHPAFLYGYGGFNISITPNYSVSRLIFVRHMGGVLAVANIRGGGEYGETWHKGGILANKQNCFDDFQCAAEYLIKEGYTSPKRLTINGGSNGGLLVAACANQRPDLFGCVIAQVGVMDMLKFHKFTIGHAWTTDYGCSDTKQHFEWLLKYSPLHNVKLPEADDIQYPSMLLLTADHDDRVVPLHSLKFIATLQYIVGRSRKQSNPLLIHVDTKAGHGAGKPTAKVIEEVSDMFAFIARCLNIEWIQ
How it was run: as §1

FAAH = settings: stronger effect = lower value
How it was run: as §1

PNPLA7 = settings: stronger effect = lower value
How it was run: as §1

DPP9 = settings: stronger effect = lower value
How it was run: as §1

ABHD13 = settings: stronger effect = lower value
How it was run: as §1

LIPA = settings: stronger effect = lower value
How it was run: as §1

PREPL = settings: stronger effect = lower value
How it was run: as §1

FAM108B1 = settings: stronger effect = lower value
How it was run: as §1

IAH1 = settings: stronger effect = lower value
How it was run: as §1

ACOT1 = settings: stronger effect = lower value
How it was run: as §1

CTSA = settings: stronger effect = lower value
How it was run: as §1

AADACL1 = settings: stronger effect = lower value
How it was run: as §1

FAM108C = settings: stronger effect = lower value
How it was run: as §1

LYPLA3 = settings: stronger effect = lower value
How it was run: as §1

ABHD12 = settings: stronger effect = lower value
How it was run: as §1

O=C(N1CCCC1)n1ncc(-c2ccc(-c3ccccc3)cc2)n1
SILAC ratio inhibitor/DMSO (ABHD6): 0.59 (inactive)
SILAC ratio inhibitor/DMSO (PNPLA6): 1.6 (inactive)
SILAC ratio inhibitor/DMSO (SERHL): 1.1 (inactive)
SILAC ratio inhibitor/DMSO (DDHD1): 1.4 (inactive)
SILAC ratio inhibitor/DMSO [1]: 0
SILAC ratio inhibitor/DMSO (PAFAH1B3): 1.3 (inactive)
SILAC ratio inhibitor/DMSO (DPP8): 1.3 (inactive)
SILAC ratio inhibitor/DMSO (DPP4): 1.2 (inactive)
SILAC ratio inhibitor/DMSO (FASN): 1.3 (inactive)
SILAC ratio inhibitor/DMSO (LACTB): 1.3 (inactive)
SILAC ratio inhibitor/DMSO (SIAE): 1.3 (inactive)
SILAC ratio inhibitor/DMSO (ESD): 1 (inactive)
SILAC ratio inhibitor/DMSO (ABHD10): 1.4 (inactive)
SILAC ratio inhibitor/DMSO (ACOT7): 1.2 (inactive)
SILAC ratio inhibitor/DMSO (PLA2G6): 0.91 (inactive)
SILAC ratio inhibitor/DMSO (LYPLA2): 1.4 (inactive)
SILAC ratio inhibitor/DMSO (ACOT2): 1.2 (inactive)
SILAC ratio inhibitor/DMSO (BAT5): 1.3 (inactive)
SILAC ratio inhibitor/DMSO (ABHD11): 1.4 (inactive)
SILAC ratio inhibitor/DMSO (DPP7): 1.2 (inactive)
SILAC ratio inhibitor/DMSO (PPME1): 1.2 (inactive)
SILAC ratio inhibitor/DMSO (APEH): 1 (inactive)
SILAC ratio inhibitor/DMSO (LYPLA1): 1.3 (inactive)
SILAC ratio inhibitor/DMSO (PARL): 1.2 (inactive)
SILAC ratio inhibitor/DMSO (PAFAH1B2): 1.2 (inactive)
SILAC ratio inhibitor/DMSO (FAM108A): 1.1 (inactive)
SILAC ratio inhibitor/DMSO (PRCP): 1.4 (inactive)
SILAC ratio inhibitor/DMSO [2]: 1.3 (inactive)
SILAC ratio inhibitor/DMSO (FAAH): 1.3 (inactive)
SILAC ratio inhibitor/DMSO (PNPLA7): 1.6 (inactive)
SILAC ratio inhibitor/DMSO (DPP9): 1.3 (inactive)
SILAC ratio inhibitor/DMSO (ABHD13): 1.2 (inactive)
SILAC ratio inhibitor/DMSO (LIPA): 1.6 (inactive)
SILAC ratio inhibitor/DMSO (PREPL): 1.3 (inactive)
SILAC ratio inhibitor/DMSO (FAM108B1): 1.2 (inactive)
SILAC ratio inhibitor/DMSO (IAH1): 1.2 (inactive)
SILAC ratio inhibitor/DMSO (ACOT1): 1.2 (inactive)
SILAC ratio inhibitor/DMSO (CTSA): 1.1 (inactive)
SILAC ratio inhibitor/DMSO (AADACL1): 1.3 (inactive)
SILAC ratio inhibitor/DMSO (FAM108C): 1.3 (inactive)
SILAC ratio inhibitor/DMSO (LYPLA3): 1.3 (inactive)
SILAC ratio inhibitor/DMSO (ABHD12): 1.3 (inactive)
